Results: ChEMBL document CHEMBL4385665, “Synthesis of N-arylindazole-3-carboxamide and N-benzoylindazole derivatives and their evaluation against α-MSH-stimulated melanogenesis” (Bioorg Med Chem Lett, 2019)

Legend:
B16 [1] = experiment: Inhibition of alpha-MSH-stimulated melanogenesis in mouse B16 cells assessed as reduction in melanin production incubated for 3 days; type: functional, cell-based; settings: B16, 72 h
Method in brief: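 B16 melanoma cells stimulated with α-MSH (100nM) and incubated with test agent for three days. Melanin released into the culture medium was quantified by sample absorbance against a synthetic melanin standard, and IC50 values were derived from inhibition of melanin formation.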

B16 [2] = experiment: Potency index, ratio of IC50 for arbutin to IC50 for test compound for inhibition of alpha-MSH-stimulated melanogenesis in mouse B16 cells assessed as reduction in melanin production incubated for 3 days; type: functional

Row | Compound | IC50 (B16 [1]) [µM] | Ratio IC50 (B16 [2])
1 | COc1ccc(NC(=O)c2n[nH]c3ccccc23)cc1 | 20 | 
2 | COC(=O)c1ccc(NC(=O)c2n[nH]c3ccccc23)cc1 | 69 | 
3 | COc1ccccc1NC(=O)c1n[nH]c2ccccc12 | 16 | 4
4 | COc1cccc(NC(=O)c2n[nH]c3ccccc23)c1 | 36 | 
5 | O=C(Nc1ccc(Cl)cc1)c1n[nH]c2ccccc12 | 93 | 
6 | O=C(c1ccccc1)n1ncc2cc([N+](=O)[O-])ccc21 | 51 | 
7 | O=C(Nc1ccc(O)cc1)c1n[nH]c2ccccc12 | 18 | 
8 | O=C(Nc1ccccc1O)c1n[nH]c2ccccc12 | 21 | 
9 | O=C(Nc1cccc(O)c1)c1n[nH]c2ccccc12 | 35 | 
10 | Cc1cccc(C(=O)n2ncc3cc([N+](=O)[O-])c(Br)cc32)c1 | 28 | 
11 | O=C(Cc1cccs1)n1ncc2cc([N+](=O)[O-])ccc21 | 55 | 
12 | O=C(Nc1ccc(C(F)(F)F)cc1)c1n[nH]c2ccccc12 | 15 | 4
13 | Cc1cccc(C(=O)n2ncc3cc([N+](=O)[O-])ccc32)c1 | 77 | 
14 | O=C(Nc1ccccc1)c1n[nH]c2ccccc12 | 40 | 
15 | OC[C@H]1O[C@@H](Oc2ccc(O)cc2)[C@H](O)[C@@H](O)[C@@H]1O [ARBUTIN] | 64 | 

The remaining molecules from weak to strong by IC50 (B16 [1]), led by results:

Row | IC50 (B16 [1]) [µM] | Compound | Ratio IC50 (B16 [2])
16 | 60 | O=C(c1ccc(Cl)cc1)n1ncc2cc([N+](=O)[O-])ccc21 | 
17 | 38 | Cc1ccc(NC(=O)c2n[nH]c3ccccc23)cc1 | 
18 | 32 | O=C(c1ccccc1)n1ncc2cc([N+](=O)[O-])c(Br)cc21 | 
19 | 25 | O=C(c1ccccc1Cl)n1ncc2cc([N+](=O)[O-])c(Br)cc21 | 4
20 | 15 | Cc1cccc(NC(=O)c2n[nH]c3ccccc23)c1 | 
21 | 13 | O=C(Nc1ccc(OC(F)(F)F)cc1)c1n[nH]c2ccccc12 | 5
22 | 7 | O=C(c1ccccc1Cl)n1ncc2cc([N+](=O)[O-])ccc21 | 9
